Reference: article PMC4207553 (Journal of Medicinal Chemistry, 2014)
Marks after values point to notes of the source that are not given here.

Legend:
hERG = hERG (Homo sapiens, UniProt Q12809); test: hERG binding assay, [3H]astemizole displacement; details: 10 μM, assay run by Ricera under identical conditions
Method in brief: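 Single-point radioligand displacement at 10 μM of test compound. The result is expressed as percent displacement relative to control. The run was made at a second contract laboratory under conditions identical to the first laboratory's assay.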

[1] = Microsomal stability, mouse microsomes; assay type: in vitro ADME; details: % remaining at 1 h
P. falciparum Dd2 = test: P. falciparum asexual blood-stage growth inhibition; assay type: cell-based; details: relative to compound 2
[2] = Metabolite identification study in mouse liver microsomes; assay type: in vitro ADME; details: via N-demethylation at R1, hydroxylation, and combined events

hERG, sequence (Q12809 whole entry): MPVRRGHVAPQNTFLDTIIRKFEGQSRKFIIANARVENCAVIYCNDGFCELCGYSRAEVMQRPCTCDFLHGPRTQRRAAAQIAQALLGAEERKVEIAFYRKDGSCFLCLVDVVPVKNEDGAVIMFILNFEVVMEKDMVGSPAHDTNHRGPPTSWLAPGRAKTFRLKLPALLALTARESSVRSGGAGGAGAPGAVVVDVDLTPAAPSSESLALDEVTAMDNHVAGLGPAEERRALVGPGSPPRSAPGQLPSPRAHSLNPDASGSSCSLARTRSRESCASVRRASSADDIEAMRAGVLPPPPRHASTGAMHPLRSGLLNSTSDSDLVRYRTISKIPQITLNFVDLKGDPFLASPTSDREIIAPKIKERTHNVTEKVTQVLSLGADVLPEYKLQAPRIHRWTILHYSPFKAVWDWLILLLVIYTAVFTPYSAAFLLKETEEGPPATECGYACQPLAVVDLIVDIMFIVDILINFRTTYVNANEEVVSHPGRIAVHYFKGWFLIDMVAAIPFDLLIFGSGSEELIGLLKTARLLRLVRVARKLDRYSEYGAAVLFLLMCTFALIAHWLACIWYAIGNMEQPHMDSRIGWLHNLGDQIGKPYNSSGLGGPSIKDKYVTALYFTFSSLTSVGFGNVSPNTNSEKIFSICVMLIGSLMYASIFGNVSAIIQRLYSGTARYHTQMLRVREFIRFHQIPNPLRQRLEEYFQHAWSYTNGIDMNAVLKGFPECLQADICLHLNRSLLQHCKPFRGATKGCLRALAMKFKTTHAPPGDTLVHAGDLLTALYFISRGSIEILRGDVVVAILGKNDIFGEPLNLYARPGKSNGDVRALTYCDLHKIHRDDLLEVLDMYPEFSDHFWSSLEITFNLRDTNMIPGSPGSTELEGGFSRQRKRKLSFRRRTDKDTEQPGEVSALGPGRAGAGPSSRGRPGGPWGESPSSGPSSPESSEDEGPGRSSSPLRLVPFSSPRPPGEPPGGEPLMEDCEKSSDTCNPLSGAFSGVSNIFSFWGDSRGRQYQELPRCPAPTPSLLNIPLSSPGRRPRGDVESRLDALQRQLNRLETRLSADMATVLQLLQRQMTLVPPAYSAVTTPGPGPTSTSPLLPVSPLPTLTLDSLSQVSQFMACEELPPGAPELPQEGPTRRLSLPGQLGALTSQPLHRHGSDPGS

Row | SMILES | Microsome Stability [1] | further results
1 | C[C@@H]1CN([C@@H](C)CN(C)C)C(=O)c2cc(NC(=O)Nc3ccccc3)ccc2O[C@@H](C)CCCCO[C@H]1CN(C)S(=O)(=O)c1ccc(F)cc1 [Compound 2] | – | hERG, % displacement control (hERG): 95^b %
2 | C[C@@H]1CN([C@@H](C)CN(C)C)C(=O)c2cc(NC(=O)Nc3ccc(F)cc3)ccc2O[C@@H](C)CCCCO[C@H]1CN(C)S(=O)(=O)c1ccc(F)cc1 [Compound 3] | <5 % remaining | –
3 | C[C@@H]1CN([C@@H](C)CN(C)C)C(=O)c2cc(NC(=O)NC3COC3)ccc2O[C@@H](C)CCCCO[C@H]1CN(C)S(=O)(=O)c1ccc(F)cc1 [Compound 4] | 8 % remaining | fold less potent than 2 (Dd2 GI50) (P. falciparum Dd2): approximately 60 fold
4 | CCN(CC)C[C@H](C)N1C[C@@H](C)[C@H](CN(C)S(=O)(=O)c2ccc(F)cc2)OCCCC[C@H](C)Oc2ccc(NC(=O)Nc3c(C)noc3C)cc2C1=O [Compound 9] | 5 % remaining | –
5 | Cc1noc(C)c1NC(=O)Nc1ccc2c(c1)C(=O)N([C@@H](C)C[N+](C)(C)[O-])C[C@@H](C)[C@H](CN(C)S(=O)(=O)c1ccc(F)cc1)OCCCC[C@H](C)O2 [Compound 10] | 35 % remaining | –
6 | Cc1noc(C)c1NC(=O)Nc1ccc2c(c1)C(=O)N([C@@H](C)CN1CCOCC1)C[C@@H](C)[C@H](CN(C)S(=O)(=O)c1ccc(F)cc1)OCCCC[C@H](C)O2 [Compound 13] | <5 % remaining | –
7 | C[C@@H]1CN([C@@H](C)CN(C)C)C(=O)c2cccnc2O[C@@H](C)CCCCO[C@H]1CN(C)S(=O)(=O)c1ccc(F)cc1 [Compound 22] | <5% remaining | –
8 | CCN(CC)C[C@H](C)N1C[C@@H](C)[C@H](CN(C)S(=O)(=O)c2ccc(F)cc2)OCCCC[C@H](C)Oc2ncccc2C1=O [Compound 23] | <5% remaining | –
9 | CNC[C@H](C)N1C[C@@H](C)[C@H](CN(C)S(=O)(=O)c2ccc(F)cc2)OCCCCOc2ccc(NC(=O)Nc3c(C)noc3C)cc2C1=O [Compound 35] | 65 % remaining | –
10 | Cc1noc(C)c1NC(=O)Nc1ccc2c(c1)C(=O)N([C@@H](C)CN(C)C)C[C@@H](C)[C@H](CN(C)S(=O)(=O)c1ccc(F)cc1)OCCCCO2 [Compound 36] | 15 % remaining | –

The next lines start with results.

Row | Microsome Stability [1] | SMILES | further results
11 | 8 % remaining | Cc1noc(C)c1NC(=O)Nc1ccc2c(c1)C(=O)N([C@@H](C)CN(C)C)C[C@@H](C)[C@H](CN(C)S(=O)(=O)c1ccc(F)cc1)OCCCC[C@H](C)O2 [Compound 5] | metabolism in mouse liver microsomes [2]: extensively metabolized
12 | 51 % remaining | CNC[C@H](C)N1C[C@@H](C)[C@H](CN(C)S(=O)(=O)c2ccc(F)cc2)OCCCC[C@H](C)Oc2ccc(NC(=O)Nc3c(C)noc3C)cc2C1=O [Compound 6] | metabolism in mouse liver microsomes [2]: extensively metabolized
13 | 5 % remaining | Cc1noc(C)c1NC(=O)Nc1ccc2c(c1)C(=O)N([C@@H](C)CNCC(C)(C)C)C[C@@H](C)[C@H](CN(C)S(=O)(=O)c1ccc(F)cc1)OCCCC[C@H](C)O2 [Compound 11] | –
14 | <5 % remaining | Cc1noc(C)c1NC(=O)Nc1ccc2c(c1)C(=O)N([C@@H](C)CNCC(F)(F)F)C[C@@H](C)[C@H](CN(C)S(=O)(=O)c1ccc(F)cc1)OCCCC[C@H](C)O2 [Compound 12] | –
